Test results: ChEMBL document CHEMBL1781898, “Orally active achiral N-hydroxyformamide inhibitors of ADAM-TS4 (aggrecanase-1) and ADAM-TS5 (aggrecanase-2) for the treatment of osteoarthritis” (Bioorg Med Chem Lett, 2011)
Values after ≈ are worked out from the molar mass of the structure shown. Active and inactive are the calls of the source. No cut-off for these calls is given here.

What was measured:
[1] = Free drug level in human; assay type: ADME, organism-based; conditions: in vivo
[2] = Free drug level in dog; assay type: ADME, organism-based, Canis lupus familiaris; conditions: in vivo
[3] = Half life in mouse; assay type: ADME, organism-based; conditions: in vivo
[4] = Apparent permeability across basolateral to apical side in human Caco2 cells at 10 uM; assay type: ADME, cell-based; conditions: Caco-2
[5] = Volume of distribution at steady state in rat at 2 mg/kg, iv and 3 to 10 mg/kg, po; assay type: ADME, organism-based; conditions: in vivo, read-out: Vdss
Cytochrome P450 1A2 = target: T1, Cytochrome P450 1A2 (Homo sapiens, UniProt P05177); assay: Inhibition of CYP1A2; assay type: ADME
T1 sequence (P05177 whole entry): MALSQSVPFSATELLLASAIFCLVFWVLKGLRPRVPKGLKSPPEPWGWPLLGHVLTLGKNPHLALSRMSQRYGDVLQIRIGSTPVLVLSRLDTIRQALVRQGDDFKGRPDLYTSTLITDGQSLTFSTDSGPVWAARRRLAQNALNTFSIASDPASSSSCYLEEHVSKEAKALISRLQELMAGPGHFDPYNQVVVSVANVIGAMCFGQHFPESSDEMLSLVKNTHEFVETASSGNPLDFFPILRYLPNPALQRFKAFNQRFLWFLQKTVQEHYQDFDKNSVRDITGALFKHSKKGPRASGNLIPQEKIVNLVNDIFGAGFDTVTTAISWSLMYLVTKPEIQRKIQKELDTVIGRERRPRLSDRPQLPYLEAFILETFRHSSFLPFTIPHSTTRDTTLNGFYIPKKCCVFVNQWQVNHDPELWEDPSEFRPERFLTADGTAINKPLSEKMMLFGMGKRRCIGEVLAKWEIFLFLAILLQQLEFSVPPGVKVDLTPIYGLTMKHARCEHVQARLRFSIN
Procedure, shortened: (§1)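 Inhibition of cytochrome P450 isoforms 1A2, 2C9, 2C19, 2D6 and 3A4, reported as pIC50.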

[6] = Intrinsic clearance in human liver microsomes; assay type: ADME, Microsome
Procedure, shortened: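 Human liver microsome metabolism; intrinsic clearance expressed as μL/min/mg, reported as mean of eight separate experiments.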

[7] = Oral bioavailability in rat; assay type: ADME, organism-based; conditions: in vivo
[8] = Thermodynamic solubility of the compound in phosphate buffer at pH 7.4 after 24 hrs; assay type: physicochemical; conditions: read-out: Therm_solubility
Homo sapiens [9] = organism: Homo sapiens; assay: Inhibition of aggrecanase activity in IL-1, OSM and plasminogen-stimulated human articular cartilage explant assessed as reduction in CTXII peptide release at 10 uM after 14 days
[10] = Volume of distribution at steady state in mouse; assay type: ADME, organism-based; conditions: in vivo, read-out: Vdss
[11] = target: Voltage-gated inwardly rectifying potassium channel KCNH2 (Homo sapiens, UniProt Q12809)
[12] = Clearance in dog at 1 mg/kg, iv and 1 mg/kg, po; assay type: ADME, organism-based, Canis lupus familiaris; conditions: in vivo
[13] = Apparent permeability across apical to basolateral side in human Caco2 cells at 10 uM; assay type: ADME, cell-based; conditions: Caco-2
Cytochrome P450 3A4 = Cytochrome P450 3A4 (Homo sapiens, UniProt P08684); assay: Inhibition of CYP3A4; assay type: ADME; procedure, shortened: as §1
[14] = Clearance in mouse; assay type: ADME, organism-based; conditions: in vivo
[15] = Lipophilicity, log D of the compound; assay type: physicochemical; conditions: octanol/water
[16] = Free drug level in rat; assay type: ADME, organism-based; conditions: in vivo
Cavia porcellus = assay: Inhibition of ADAMTS4 in sc dosed Dunkin hartley guinea pig spontaneous osteoarthritis model assessed as reduction in NITEGE release in medial cartilage at concentration equivalent to 4 to 7 fold human ADAMTS4 FRET IC50 administered for 7 days; assay type: functional, organism-based
Procedure, shortened: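 Compound given for 7 days via subcutaneous mini-pump; articular cartilage then dissected from medial tibial plateau of hind knee joints and NITEGE neo-epitope levels measured in cartilage extracts versus vehicle-treated animals; significance P < 0.05.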

[17] = Volume of distribution at steady state in dog at 1 mg/kg, iv and 1 mg/kg, po; assay type: ADME, organism-based, Canis lupus familiaris; conditions: in vivo, read-out: Vdss
Homo sapiens [18] = organism: Homo sapiens; assay: Inhibition of aggrecanase activity in IL-1, OSM and plasminogen-stimulated human articular cartilage explant assessed as reduction in CTXII peptide release at 10 uM after 21 days
Procedure, shortened: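 Human cartilage stimulated with interleukin-1, oncostatin-M and plasminogen for 21 days, without or with 10 µM compound.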

Cytochrome P450 2C19 = Cytochrome P450 2C19 (Homo sapiens, UniProt P33261); assay: Inhibition of CYP2C19; assay type: ADME; procedure, shortened: as §1
[19] = Half life in rat at 2 mg/kg, iv and 3 to 10 mg/kg, po; assay type: ADME, organism-based; conditions: in vivo
Cytochrome P450 2D6 = Cytochrome P450 2D6 (Homo sapiens, UniProt P10635); assay: Inhibition of CYP2D6; assay type: ADME; procedure, shortened: as §1
[20] = Oral bioavailability in dog; assay type: ADME, organism-based, Canis lupus familiaris; conditions: in vivo
[21] = target: T2, A disintegrin and metalloproteinase with thrombospondin motifs 5 (Homo sapiens, UniProt Q9UNA0); assay: Inhibition of ADAMTS-5 assessed as substrate cleavage after 16 hrs by fluorescence assay
T2 sequence (Q9UNA0 whole entry): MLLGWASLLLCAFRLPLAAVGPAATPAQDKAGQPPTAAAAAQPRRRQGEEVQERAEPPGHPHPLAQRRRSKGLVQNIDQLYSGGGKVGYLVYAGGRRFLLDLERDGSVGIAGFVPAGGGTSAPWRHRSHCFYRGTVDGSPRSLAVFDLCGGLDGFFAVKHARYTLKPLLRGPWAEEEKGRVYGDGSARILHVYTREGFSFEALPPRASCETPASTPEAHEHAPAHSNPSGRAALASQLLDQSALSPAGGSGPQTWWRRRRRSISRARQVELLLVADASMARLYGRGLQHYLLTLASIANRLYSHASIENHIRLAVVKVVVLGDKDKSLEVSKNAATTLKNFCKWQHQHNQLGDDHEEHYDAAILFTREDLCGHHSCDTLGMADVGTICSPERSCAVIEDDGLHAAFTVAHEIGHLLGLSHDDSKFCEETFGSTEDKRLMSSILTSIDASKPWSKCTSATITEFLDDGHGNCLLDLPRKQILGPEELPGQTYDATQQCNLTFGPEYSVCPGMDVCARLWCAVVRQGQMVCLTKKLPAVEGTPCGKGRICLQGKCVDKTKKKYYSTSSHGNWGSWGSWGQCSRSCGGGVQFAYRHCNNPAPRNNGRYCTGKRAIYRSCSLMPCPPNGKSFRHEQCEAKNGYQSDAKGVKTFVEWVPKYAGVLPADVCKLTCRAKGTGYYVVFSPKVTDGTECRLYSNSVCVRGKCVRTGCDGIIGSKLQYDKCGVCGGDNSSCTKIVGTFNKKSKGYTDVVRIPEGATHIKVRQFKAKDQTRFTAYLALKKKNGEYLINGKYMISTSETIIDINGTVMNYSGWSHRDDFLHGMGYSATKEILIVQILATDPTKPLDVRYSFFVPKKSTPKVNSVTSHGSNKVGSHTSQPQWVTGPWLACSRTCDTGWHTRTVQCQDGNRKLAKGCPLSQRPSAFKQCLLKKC
Procedure, shortened: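 Enzyme inhibition IC50s derived from at least six measurements, standard errors normally <5% within an assay; a standard compound run to keep assay-to-assay variability within twofold.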

[22] = Intrinsic clearance in human hepatocytes measured per million cells; assay type: ADME, cell-based, Liver, Hepatocyte
Procedure, shortened: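 Human hepatocyte metabolism; intrinsic clearance expressed as μL/min/10⁶ cells, reported as mean of six separate experiments.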

Cytochrome P450 2C9 = Cytochrome P450 2C9 (Homo sapiens, UniProt P11712); assay: Inhibition of CYP2C9; assay type: ADME; procedure, shortened: as §1
Sequence of Cytochrome P450 2C9 (P11712 whole entry): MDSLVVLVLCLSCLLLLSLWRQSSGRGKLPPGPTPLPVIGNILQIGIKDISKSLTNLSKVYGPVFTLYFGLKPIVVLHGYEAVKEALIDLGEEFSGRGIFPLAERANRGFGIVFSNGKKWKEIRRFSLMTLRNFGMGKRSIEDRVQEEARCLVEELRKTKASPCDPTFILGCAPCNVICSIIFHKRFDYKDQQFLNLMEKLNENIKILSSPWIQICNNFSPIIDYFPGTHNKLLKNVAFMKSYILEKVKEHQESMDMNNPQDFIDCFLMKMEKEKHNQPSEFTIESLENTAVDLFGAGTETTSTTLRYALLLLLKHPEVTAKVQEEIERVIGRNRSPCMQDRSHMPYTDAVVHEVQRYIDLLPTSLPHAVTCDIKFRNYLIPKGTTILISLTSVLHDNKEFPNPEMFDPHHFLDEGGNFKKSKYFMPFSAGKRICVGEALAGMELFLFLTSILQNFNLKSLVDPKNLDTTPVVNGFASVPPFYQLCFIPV

Sequence of Voltage-gated inwardly rectifying potassium channel KCNH2 (Q12809 whole entry): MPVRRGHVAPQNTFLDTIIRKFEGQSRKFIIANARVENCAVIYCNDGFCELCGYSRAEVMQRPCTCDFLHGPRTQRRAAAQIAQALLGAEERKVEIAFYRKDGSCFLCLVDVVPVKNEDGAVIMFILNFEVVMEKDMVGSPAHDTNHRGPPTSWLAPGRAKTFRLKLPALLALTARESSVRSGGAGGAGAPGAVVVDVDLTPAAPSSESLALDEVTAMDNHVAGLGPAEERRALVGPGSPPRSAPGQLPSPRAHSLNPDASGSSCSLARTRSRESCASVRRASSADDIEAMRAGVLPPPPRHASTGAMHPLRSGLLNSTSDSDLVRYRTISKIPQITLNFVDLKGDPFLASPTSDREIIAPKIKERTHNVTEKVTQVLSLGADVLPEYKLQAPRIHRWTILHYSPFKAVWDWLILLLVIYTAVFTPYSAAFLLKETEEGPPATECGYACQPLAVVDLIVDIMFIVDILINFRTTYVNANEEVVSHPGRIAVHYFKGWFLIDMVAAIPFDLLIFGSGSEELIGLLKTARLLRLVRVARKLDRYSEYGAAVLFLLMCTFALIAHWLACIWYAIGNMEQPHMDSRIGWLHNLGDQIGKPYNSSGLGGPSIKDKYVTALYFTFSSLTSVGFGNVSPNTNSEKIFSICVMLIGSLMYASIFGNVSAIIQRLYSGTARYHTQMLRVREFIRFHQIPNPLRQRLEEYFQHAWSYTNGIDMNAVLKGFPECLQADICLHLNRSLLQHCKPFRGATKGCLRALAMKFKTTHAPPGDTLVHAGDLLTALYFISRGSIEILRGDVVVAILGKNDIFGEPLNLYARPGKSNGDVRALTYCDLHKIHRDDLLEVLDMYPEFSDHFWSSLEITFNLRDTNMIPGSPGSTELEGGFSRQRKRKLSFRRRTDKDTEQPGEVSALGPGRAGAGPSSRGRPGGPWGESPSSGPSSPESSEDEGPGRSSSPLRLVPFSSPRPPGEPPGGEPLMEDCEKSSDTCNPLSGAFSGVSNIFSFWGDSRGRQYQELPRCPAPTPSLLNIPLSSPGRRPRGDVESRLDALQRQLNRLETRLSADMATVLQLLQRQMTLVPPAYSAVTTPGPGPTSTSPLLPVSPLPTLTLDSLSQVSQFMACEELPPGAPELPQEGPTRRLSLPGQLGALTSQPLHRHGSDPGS
Sequence of Cytochrome P450 2D6 (P10635 whole entry): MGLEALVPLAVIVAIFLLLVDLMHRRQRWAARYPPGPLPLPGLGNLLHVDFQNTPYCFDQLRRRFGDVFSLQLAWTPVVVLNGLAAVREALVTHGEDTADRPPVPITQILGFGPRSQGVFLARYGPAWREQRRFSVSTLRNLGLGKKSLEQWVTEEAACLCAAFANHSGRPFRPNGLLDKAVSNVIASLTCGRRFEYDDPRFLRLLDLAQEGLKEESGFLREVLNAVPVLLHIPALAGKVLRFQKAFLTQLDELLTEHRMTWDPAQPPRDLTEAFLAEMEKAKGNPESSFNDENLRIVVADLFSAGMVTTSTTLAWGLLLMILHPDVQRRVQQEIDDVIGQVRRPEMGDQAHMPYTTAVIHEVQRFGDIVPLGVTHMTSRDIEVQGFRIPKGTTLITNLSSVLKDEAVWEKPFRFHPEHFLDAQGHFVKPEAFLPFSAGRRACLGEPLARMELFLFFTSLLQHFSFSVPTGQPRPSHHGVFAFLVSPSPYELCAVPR
Sequence of Cytochrome P450 3A4 (P08684 whole entry): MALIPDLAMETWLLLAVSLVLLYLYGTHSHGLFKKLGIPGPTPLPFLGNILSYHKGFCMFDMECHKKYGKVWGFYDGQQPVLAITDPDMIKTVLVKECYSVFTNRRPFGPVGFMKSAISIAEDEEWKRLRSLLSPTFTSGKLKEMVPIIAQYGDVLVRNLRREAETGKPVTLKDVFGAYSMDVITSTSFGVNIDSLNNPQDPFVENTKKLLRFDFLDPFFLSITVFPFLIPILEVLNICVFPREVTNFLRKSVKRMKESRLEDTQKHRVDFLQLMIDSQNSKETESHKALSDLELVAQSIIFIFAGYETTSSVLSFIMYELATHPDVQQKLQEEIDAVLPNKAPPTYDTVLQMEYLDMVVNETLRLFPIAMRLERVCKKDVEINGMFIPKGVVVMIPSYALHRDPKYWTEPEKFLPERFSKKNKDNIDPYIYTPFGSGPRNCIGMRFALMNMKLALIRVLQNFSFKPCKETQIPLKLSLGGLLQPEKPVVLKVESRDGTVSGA
Sequence of Cytochrome P450 2C19 (P33261 whole entry): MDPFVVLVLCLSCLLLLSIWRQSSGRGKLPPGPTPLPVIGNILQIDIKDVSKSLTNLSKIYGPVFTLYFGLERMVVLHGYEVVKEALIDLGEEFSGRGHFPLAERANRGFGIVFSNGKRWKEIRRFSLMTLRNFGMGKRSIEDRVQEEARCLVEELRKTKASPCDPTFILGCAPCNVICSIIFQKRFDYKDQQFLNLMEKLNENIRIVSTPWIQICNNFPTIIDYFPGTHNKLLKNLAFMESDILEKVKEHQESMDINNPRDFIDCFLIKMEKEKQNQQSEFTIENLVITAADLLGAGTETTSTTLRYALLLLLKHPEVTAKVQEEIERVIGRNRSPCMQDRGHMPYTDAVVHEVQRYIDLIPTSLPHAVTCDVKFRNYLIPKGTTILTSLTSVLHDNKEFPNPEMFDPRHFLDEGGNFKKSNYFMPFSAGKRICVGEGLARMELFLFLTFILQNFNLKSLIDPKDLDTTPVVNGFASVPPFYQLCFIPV

Cc1noc(C)c1CCC1CCN(S(=O)(=O)C[C@](C)(C[C@H](C)c2ncc(F)cn2)N(O)C=O)CC1
fraction unbound [1]: 0.11
fraction unbound [2]: 0.25
half-life [3]: 5.4 h
Papp B→A at 10 µM [4]: 10.9 ×10⁻⁶ cm/s
Vd [5]: 7.4 L/kg
inhibition (INH) (Cytochrome P450 1A2): Not Active
microsomal CLint [6]: 29.4 µL/min/mg
bioavailability [7]: 1%
solubility thermodynamic at 24 h [8]: 150 µM (≈ 76.7 µg/mL)
inhibition (Homo sapiens [9]): Active
Vd [10]: 7.2 L/kg
IC50 [11]: 65 µM
clearance [12]: 20.7 mL/min/kg
Papp A→B at 10 µM [13]: 5.3 ×10⁻⁶ cm/s
inhibition (INH) (Cytochrome P450 3A4): Not Active
clearance [14]: 16.8 mL/min/kg
logD [15]: 1.6
fraction unbound [16]: 0.22
inhibition (Cavia porcellus): Active
Vd [17]: 9.2 L/kg
inhibition (Homo sapiens [18]): Active
inhibition (INH) (Cytochrome P450 2C19): Not Active
half-life [19]: 11 h
inhibition (INH) (Cytochrome P450 2D6): Not Active
bioavailability [20]: 20%
IC50 [21]: 0.023 µM
hepatocyte CLint [22]: < 2 µL/min/1e6 cells
inhibition (INH) (Cytochrome P450 2C9): Not Active
